hiPSC survival: increases survival of single human iPS cells; survival enhancement, % at 20 µM; 0.044% of 360,000 active; hiPSC single-cell survival, ATPlite luminescence; 100% = ROCK inhibitor wells, 0% = DMSO; AID 602274; in the data active means survival enhancement above about 18%;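 further: cells exposed to compounds for 16 hours before the ATP read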
SENP1 FRET inh: SENP1 (human) catalytic domain inhibition. 0.21% of 360,000 active. recombinant SENP1 catalytic domain, CyPet-SUMO1-YPet FRET cleavage. Q9P0U3. AID 624204. inhibition, % at 10 µM;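 active means inhibition at least 30% at 10 µM, raw YFP signal under a set limit, fluorescence ratio 0.5 to 1.5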
Target sequence (Q9P0U3 419-644 limits assumed): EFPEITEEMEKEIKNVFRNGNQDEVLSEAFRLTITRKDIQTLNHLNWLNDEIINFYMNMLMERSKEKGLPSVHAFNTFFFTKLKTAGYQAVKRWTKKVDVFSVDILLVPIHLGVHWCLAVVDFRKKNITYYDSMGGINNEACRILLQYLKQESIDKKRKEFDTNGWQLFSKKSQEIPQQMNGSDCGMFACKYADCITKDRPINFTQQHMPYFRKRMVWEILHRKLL
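Assay system: hSENP1 catalytic domain, recombinant. Amount: SENP1 enzyme, 20 pM final. Schedule: 50 min reaction, RT, dark. Technique: FRET, CFP and YFP emission. Control set: no-enzyme wells low, DMSO-plus-enzyme wells high control.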
FAS TE block: FAS thioesterase (human) inhibition. P49327. recombinant FAS-TE, OMFH fluorogenic substrate, fluorescence endpoint. inhibition, % at 15 µM. 0.67% of 360,000 active. AID 602261;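 active means compounds whose normalised, plate-corrected inhibition of enzyme fluorescence in the single-dose primary screen is 50% or more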
Cardio protect: myocardial damage modulation in H9c2 cells; protection from H2O2 cell death, % at 20 µM; 0.63% of 360,000 active; H9c2 cardiomyocytes, H2O2 injury protection, ATPLite, 2 h;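 active means compounds giving at least 50% protection of heart cells from peroxide-induced death in the single-dose screen, raw or plate-pattern-corrected value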
GRIN3A LBD mod: modulates the human NR3A ligand-binding domain; NR3A LBD differential scanning fluorimetry, Tm shift; 0% = protein alone, 100% = glycine-bound protein; Tm shift relative to glycine control, % at 25 µM; 2.5% of 340,000 active; AID 1259313;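 active means melting temperature shift of at least 10% of the positive control shift, at one fixed dose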
Arrestin-AP2 inh: human beta-arrestin and AP2 interaction inhibition; FITC-arrestin peptide / GST-AP2 beads, flow cytometry; AP2 beta2 appendage carries R879A mutation; inhibition, % at 10 µM; 0.31% of 340,000 active; AID 504490;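 active means inhibition above a set limit, near 3 SD of compounds lacking own fluorescence, cut at about 54% in these data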
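Material – GST-tagged AP2 beta2-adaptin appendage (R879A) on 4 µm glutathione beads · Probe or stimulus – fluorescein-tagged arrestin peptide at 50 nM final · Timing – 12 min plus 1 h, RT · Detection – bead flow cytometry, FITC channel · Read-out basis – inhibition as reduced fluorescein signal on beads, percent · Medium – PBS plus Tween 20 (0.05%) and BSA (0.1%)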
A number is an active result; - = inactive; . = no result shown. In the library only some 4% were active in any assay of this set; here they are far more common.

SMILES	hiPSC survival	SENP1 FRET inh	FAS TE block	Cardio protect	GRIN3A LBD mod	Arrestin-AP2 inh
O=C(Nc1ccc(Oc2ccccc2)nc1)[C@H]1O[C@@H](n2ccc(=O)[nH]c2=O)[C@H](O)[C@@H]1O	-	-	-	-	.	.
COc1cc(/C=N/NC(=O)c2sc(N)c(C#N)c2C)ccc1O	-	-	-	54	15	-
Clc1ccc(CSc2nnc(-c3c[nH]c4ccccc34)o2)cc1	-	-	-	-	27	-
CCc1ccc(NC(=S)Nc2ccc3cn[nH]c3c2)cc1	-	-	-	-	14	-
Brc1ccc(C=Nc2ccc(Nc3ccccc3)cc2)s1	-	-	-	-	12	-
C=CCn1c(=NC(=O)c2sc3ccccc3c2Cl)sc2cc(S(N)(=O)=O)ccc21	-	-	-	-	16	-
Fc1cccc(Nc2ncnc3c2cnn3-c2ccccc2)c1	-	-	-	-	28	-
O=C(c1ccoc1)N1CCC2(CC1)Oc1ccc(Cl)cc1C(=O)C21CC(c2ccc(Cl)cc2)=NO1 (configuration not stated)	-	-	-	-	-	-
COc1cc(OC)cc(C(=O)N2CCN(S(=O)(=O)c3ccc4c(c3)OCCO4)CC2)c1	-	-	-	-	.	.
CC1(C)CC2C1CCC1(O)CC2(C)CCC1N(O)c1ccc(C(=O)NCCO)cn1 (configuration not stated)	-	-	-	51	-	-
OC1CCN(c2c3c(nc4cc(-c5cccc(F)c5)nn24)CCCC3)CC1	-	-	-	59.3	-	-
O=C1NC[C@@H](CCCCN2CCN(Cc3ccccc3)C(=O)C2=O)N(Cc2ccccc2)C1=O	-	-	-	.	.	.
COc1ccc(CCNC(=O)c2cc(C(=O)c3cc(C)ccc3O)cn(CCc3ccc(OC)cc3)c2=O)cc1	-	-	-	65	-	-
CCOc1ccc(-c2[nH]ncc2-c2ccc(OC)c(OC)c2)c(O)c1	-	-	-	-	-	-
COc1cc2c(-c3ccc4cc[nH]c4c3)c(-c3ccsc3)oc(=O)c2cc1OC	-	-	-	-	-	-
Cc1cc(=O)n2nc(N3CCCC(C(=O)Nc4cccc(C)c4C)C3)sc2n1 (configuration not stated)	-	-	-	-	.	.
COc1ccc(-c2cc3ccc(OC)cc3cn2)cc1	-	-	-	-	41	-
COc1ccc(/C=N/NC(=O)c2ccc(Cl)cc2)cc1Cn1cc(Cl)cn1	-	-	-	-	-	-
CCOC(=O)c1c(C)oc2c1c(CN1CCN(C(=O)OCC)CC1)c(O)c1ccccc12	-	-	-	-	10	-
O=C(NC1CCCC1)C(c1ccccc1)n1c(CSCCOc2ccccc2)nc2ccccc21 (configuration not stated)	.	-	.	.	.	.
N/C(=N\OC(=O)c1cccc2ccccc12)c1ccncc1	-	-	-	-	-	-
CCn1nc(C)c(NC(=O)CCSc2nc(-c3ccco3)cc(C(F)(F)F)n2)c1C	-	-	-	-	557	-
C[C@H](O)[C@@H]1CN2CCc3c([nH]c4ccc(-c5ccc6c(c5)OCO6)cc34)[C@@H]2C[C@@H]1N(C)C(=O)Nc1ccc(F)cc1	-	-	-	-	.	.
CCOc1ccc(-c2[nH]ncc2-c2ccc(Cl)cc2)c(O)c1	-	-	-	-	22	-
Cc1c(Cl)c([N+](=O)[O-])nn1CC(=O)N1CCc2ccccc2C1	-	-	51	-	-	-
SMILES	hiPSC survival	SENP1 FRET inh	FAS TE block	Cardio protect	GRIN3A LBD mod	Arrestin-AP2 inh
O=C(Nc1cccc2c1CCCC2)c1cc(C2CCCCN2C(=O)CCCc2ccccc2)on1 (configuration not stated)	-	-	-	-	.	.
Oc1ccccc1-c1cc(-c2ccc3c(c2)OCCO3)n[nH]1	-	-	-	-	16	-
Cc1cc(C)c(NC(=O)C2C(=O)Nc3ccccc3C(=O)N2C(C)(C)C)c(C)c1 (configuration not stated)	.	-	.	.	.	.
O=C(COC(=O)c1ccc2[nH]c3c(c2c1)CCCC3)Nc1ccc(Cl)cc1Cl	-	-	-	-	27.0	-
C=CCSc1nsc(NC(=O)Nc2ccc(F)cc2)n1	-	-	-	-	28	-
C=C1C[C@@H]2C[C@@H]2CN(S(=O)(=O)c2ccc(C)cc2)[C@@H]1COCc1ccccc1	-	-	-	.	.	.
CCN(CC)CCN(C)C(=O)c1[nH]c(C(F)(F)F)nc1-c1ccccc1	-	-	-	-	.	.
N/C(=N\OC(=O)c1cccc(Br)c1)c1ccccc1	-	-	-	-	10	-
Cc1ccc(-c2c(C(=O)N/N=C/c3ccoc3)nnn2-c2nonc2N)cc1	-	-	-	-	-	-
COc1ccc(CN2C[C@@H](CO)O[C@@H](n3cnc4c(NCCO)ncnc43)C2)cc1	-	-	-	-	.	.
O=C1Cc2c([nH]c3ccc([N+](=O)[O-])cc23)-c2ccccc2N1	-	-	-	-	-	-
Cc1ccc2cccc(Oc3ncnc4scc(-c5ccc(Cl)cc5)c34)c2n1	-	-	-	-	11	-
CCOc1ccccc1C(=O)Nc1ccc(NC(=O)c2ccccc2)cc1	-	-	-	-	17	-
CCOC(=O)[C@]12CCCC=C1N(Cc1ccccc1)C(=O)[C@H](CC(=O)NCCCN1CCCC1=O)C2	.	-	.	.	.	.
COc1ccc(-n2c(SCC(=O)Nc3ccc(Cl)cc3)nc(O)c(Cc3ccccc3)c2=O)cc1	-	-	-	-	10	-
C=C(C)COc1ccc(-c2[nH]ncc2Oc2ccccc2OC)c(O)c1	-	-	-	-	16	-
CN(C(=O)c1ccncc1)c1ccccc1	-	-	-	-	11	-
COc1cccc(Nc2nc(C(N)Cc3ccc(Cl)cc3)cs2)n1 (configuration not stated)	-	-	-	-	.	.
c1ccc(CN2CCN(CCCNc3ccc4nnc(-c5ccccc5)n4n3)CC2)cc1	-	-	-	79	-	-
Cc1cccc(C(=O)OCC(=O)c2ccc3c(c2)NC(=O)CO3)c1	-	-	-	-	-	-
CCN(CC(=O)NCc1ccc(F)cc1)C(=O)COc1ccc2ccccc2c1	-	-	-	-	10	-
CCC(=O)Nc1ccc(S(=O)(=O)Nc2nccs2)cc1	-	-	-	-	-	-
CCOC(=O)C[C@@H]1OC[C@H](C(C)C)N1S(=O)(=O)c1ccc(C)cc1	.	-	.	.	.	.
CCOC(=O)C1=CCN(S(=O)(=O)c2ccc(Br)cc2)C1c1ccccc1 (configuration not stated)	-	-	-	-	.	.
COc1cc(C(=O)N/N=C(\C)c2ccccn2)cc(OC)c1OC	-	-	-	58	-	-
S=C(Nc1ccc(Oc2ccccc2)cc1)NC1CCCCC1	-	-	-	-	-	-
CNc1cnc(-c2ccsc2)cn1	-	-	-	-	.	.
COC(=O)C[C@H]1CC[C@@H](NC(=O)Nc2ccc(C(F)(F)F)cc2)[C@@H](CO)O1	.	-	.	.	.	.
CC(C)(C)NC(=O)C(c1ccnc2ccccc12)n1c(=O)c(-c2cc3ccccc3[nH]2)nc2ccccc21 (configuration not stated)	.	-	.	.	.	.

High-throughput results (PubChem)
